We go through one compound from ChEMBL document CHEMBL2429786, “New serotonin 5-HT1A receptor agonists endowed with antinociceptive activity in vivo” (J Med Chem, 2013).

The target of one data set is Albumin (Homo sapiens, UniProt P02768). Briefly: Binding affinity to human serum albumin at 5 uM after 12 mins by HPLC-MS analysis relative to control. It counts as ADME. As to conditions: isolated protein, 0.2 h.
The target of the next data set is CYP2D6 (Homo sapiens, UniProt P10635). Briefly: Inhibition of human recombinant microsomal CYP2D6 using {3-[2-(N,N-diethyl-N-methylamino)ethyl]-7-methoxy-4-methylcoumarin} as substrate assessed as remaining activity at 10 uM after 30 mins by spectrofluorimetric analysis relative to control. The conditions noted are these: read-out: Activity. The class given is ADME.
CYP2D6, sequence (P10635 whole entry): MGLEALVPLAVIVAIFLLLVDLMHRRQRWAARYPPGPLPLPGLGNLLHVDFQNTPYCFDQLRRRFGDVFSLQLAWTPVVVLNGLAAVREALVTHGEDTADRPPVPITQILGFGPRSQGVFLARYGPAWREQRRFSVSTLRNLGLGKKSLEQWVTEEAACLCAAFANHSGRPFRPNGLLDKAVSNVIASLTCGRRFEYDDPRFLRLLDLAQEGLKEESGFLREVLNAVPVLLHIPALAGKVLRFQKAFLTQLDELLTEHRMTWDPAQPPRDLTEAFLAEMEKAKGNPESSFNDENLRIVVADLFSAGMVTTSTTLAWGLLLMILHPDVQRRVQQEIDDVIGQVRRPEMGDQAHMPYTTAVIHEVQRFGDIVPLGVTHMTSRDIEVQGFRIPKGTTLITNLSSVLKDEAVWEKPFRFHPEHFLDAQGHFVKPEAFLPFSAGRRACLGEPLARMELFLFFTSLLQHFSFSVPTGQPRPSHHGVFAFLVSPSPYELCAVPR

Data set [1] can be described thus: Half life in human liver microsomes at 1 to 5 uM by HPLC-MS analysis. It counts as ADME, Microsome. An outline of the steps:
(§1)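 Incubation mixtures pre-equilibrated at 37 °C with NADPH and MgCl2, then rat or human liver microsomes added to start the reaction. Aliquots were withdrawn and quenched at several time points, and percent parent remaining was measured by HPLC-MS and plotted against time. t1/2 was taken from the slope of peak area over time and used to calculate CLint.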

Data set [2] in a line: Intrinsic clearance in human liver microsomes at 1 to 5 uM by HPLC-MS analysis. It counts as ADME, Microsome. As to conditions: read-out: CLH. The essentials: as §1
On the technique in general: Liver microsomes are vesicles of endoplasmic reticulum, rich in cytochrome P450 enzymes.

The nature of data set [3]: Intrinsic clearance in Sprague-Dawley rat liver microsomes at 1 to 5 uM by HPLC-MS analysis. It counts as ADME, Microsome. The conditions noted are these: read-out: CLH. An outline of the steps: as §1
Data set [4] can be described thus: Half life in Sprague-Dawley rat liver microsomes at 1 to 5 uM by HPLC-MS analysis. It counts as ADME, Microsome. The essentials: as §1
The next data set is filed under the species Mus musculus. Briefly: Hypothermic activity in Swiss mouse assessed as change in rectal temperature after 60 mins. It counts as functional. The conditions noted are these: 1 h, read-out: MED.
The target in data set [5] is T1, 5-hydroxytryptamine receptor 1A (Homo sapiens, UniProt P08908).
T1 sequence (P08908 whole entry): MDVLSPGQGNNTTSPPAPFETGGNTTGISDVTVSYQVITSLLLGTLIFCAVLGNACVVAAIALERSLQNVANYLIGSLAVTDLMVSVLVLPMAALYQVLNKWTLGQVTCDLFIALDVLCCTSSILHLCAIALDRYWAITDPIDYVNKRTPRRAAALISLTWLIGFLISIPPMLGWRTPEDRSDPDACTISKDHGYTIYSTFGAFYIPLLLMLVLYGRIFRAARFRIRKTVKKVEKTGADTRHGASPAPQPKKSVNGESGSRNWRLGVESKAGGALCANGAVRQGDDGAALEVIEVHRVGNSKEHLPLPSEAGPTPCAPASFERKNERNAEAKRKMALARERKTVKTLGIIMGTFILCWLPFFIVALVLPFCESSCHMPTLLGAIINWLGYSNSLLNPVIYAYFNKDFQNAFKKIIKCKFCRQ
Description: Partial agonist activity at human 5-HT1A receptor expressed in human HeLa cells assessed as inhibition of forskolin-stimulated cAMP formation after 10 mins by RIA. The class given is functional, cell-based. On the technique in general: cAMP levels reflect the balance of adenylyl cyclase and phosphodiesterase activity.

Data set [6] has as its target T2, 5-hydroxytryptamine receptor 1A (Rattus norvegicus, UniProt P19327).
T2 sequence (P19327 whole entry): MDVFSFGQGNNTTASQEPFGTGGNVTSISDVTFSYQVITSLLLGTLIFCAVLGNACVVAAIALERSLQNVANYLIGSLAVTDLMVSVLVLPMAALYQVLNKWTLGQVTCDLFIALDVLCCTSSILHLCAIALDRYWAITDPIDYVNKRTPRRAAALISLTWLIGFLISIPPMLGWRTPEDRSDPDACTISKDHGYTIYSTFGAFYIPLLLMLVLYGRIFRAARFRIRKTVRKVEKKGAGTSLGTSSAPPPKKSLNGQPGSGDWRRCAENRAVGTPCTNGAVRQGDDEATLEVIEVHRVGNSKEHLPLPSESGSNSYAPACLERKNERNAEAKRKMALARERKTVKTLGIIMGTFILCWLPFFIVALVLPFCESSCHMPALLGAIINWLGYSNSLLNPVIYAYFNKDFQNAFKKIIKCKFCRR
Description: Displacement of [3H]-8-OH-DPAT from 5-HT1A receptor in Sprague-Dawley rat cerebral cortex after 15 mins. It counts as tissue-based. On the technique in general: In a radioligand displacement assay an active substance lowers the binding of a labelled ligand.

Data set [7] deals with 5-hydroxytryptamine receptor 7 (Rattus norvegicus, UniProt P32305). Description: Displacement of [3H]-5-CT from 5-HT7 receptor in Sprague-Dawley rat hypothalamus after 120 mins.
5-hydroxytryptamine receptor 7, sequence (P32305 whole entry): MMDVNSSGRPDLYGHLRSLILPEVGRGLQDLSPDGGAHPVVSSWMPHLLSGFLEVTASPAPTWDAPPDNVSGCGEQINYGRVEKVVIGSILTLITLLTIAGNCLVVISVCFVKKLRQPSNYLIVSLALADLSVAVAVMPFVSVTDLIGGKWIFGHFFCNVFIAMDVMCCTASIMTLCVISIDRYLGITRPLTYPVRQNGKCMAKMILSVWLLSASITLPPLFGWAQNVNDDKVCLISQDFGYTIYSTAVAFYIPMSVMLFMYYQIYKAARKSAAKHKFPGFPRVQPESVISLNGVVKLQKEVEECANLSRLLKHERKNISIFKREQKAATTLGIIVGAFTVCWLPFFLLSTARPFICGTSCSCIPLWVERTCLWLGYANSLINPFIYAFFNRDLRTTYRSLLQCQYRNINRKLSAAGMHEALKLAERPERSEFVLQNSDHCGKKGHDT
For data set [8], the target named is 5-hydroxytryptamine receptor 4 (Rattus norvegicus, UniProt Q62758). Description: Displacement of [3H]GR113808 from 5-HT4 receptor in Sprague-Dawley rat striatum after 30 mins.
5-hydroxytryptamine receptor 4, sequence (Q62758 whole entry): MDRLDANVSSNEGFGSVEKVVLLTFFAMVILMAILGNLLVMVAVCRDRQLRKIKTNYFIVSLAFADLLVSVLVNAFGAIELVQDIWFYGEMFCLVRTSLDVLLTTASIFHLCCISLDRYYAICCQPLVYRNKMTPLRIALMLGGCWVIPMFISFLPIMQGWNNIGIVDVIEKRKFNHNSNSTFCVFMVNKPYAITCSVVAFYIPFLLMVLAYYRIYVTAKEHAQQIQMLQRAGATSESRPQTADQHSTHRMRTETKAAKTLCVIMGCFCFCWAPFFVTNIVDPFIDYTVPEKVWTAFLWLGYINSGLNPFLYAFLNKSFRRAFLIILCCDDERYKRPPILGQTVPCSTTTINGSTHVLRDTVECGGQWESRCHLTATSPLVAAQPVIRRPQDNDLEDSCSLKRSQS
Data set [9] addresses T3, 5-hydroxytryptamine receptor 3A (Rattus norvegicus, UniProt P35563).
T3 sequence (P35563 whole entry): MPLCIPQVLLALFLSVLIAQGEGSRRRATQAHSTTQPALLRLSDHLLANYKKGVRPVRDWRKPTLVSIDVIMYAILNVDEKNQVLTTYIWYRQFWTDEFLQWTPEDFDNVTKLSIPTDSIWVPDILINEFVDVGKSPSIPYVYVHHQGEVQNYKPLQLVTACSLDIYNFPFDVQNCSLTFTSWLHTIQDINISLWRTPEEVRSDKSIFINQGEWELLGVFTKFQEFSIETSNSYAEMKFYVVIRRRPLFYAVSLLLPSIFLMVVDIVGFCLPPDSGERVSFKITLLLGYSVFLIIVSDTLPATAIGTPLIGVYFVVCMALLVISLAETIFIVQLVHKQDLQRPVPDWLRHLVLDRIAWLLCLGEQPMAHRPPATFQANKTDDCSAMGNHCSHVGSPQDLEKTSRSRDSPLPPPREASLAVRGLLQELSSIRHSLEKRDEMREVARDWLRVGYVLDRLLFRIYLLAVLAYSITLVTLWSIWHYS
Description: Displacement of [3H]LY 278584 from 5-HT3 receptor in Sprague-Dawley rat cerebral cortex after 30 mins. It counts as tissue-based.

In data set [10] the target is 5-hydroxytryptamine receptor 2A (Rattus norvegicus, UniProt P14842). Briefly: Displacement of [3H]ketanserin from 5-HT2A receptor in Sprague-Dawley rat frontal cortex after 15 mins. It counts as tissue-based.
5-hydroxytryptamine receptor 2A, sequence (P14842 whole entry): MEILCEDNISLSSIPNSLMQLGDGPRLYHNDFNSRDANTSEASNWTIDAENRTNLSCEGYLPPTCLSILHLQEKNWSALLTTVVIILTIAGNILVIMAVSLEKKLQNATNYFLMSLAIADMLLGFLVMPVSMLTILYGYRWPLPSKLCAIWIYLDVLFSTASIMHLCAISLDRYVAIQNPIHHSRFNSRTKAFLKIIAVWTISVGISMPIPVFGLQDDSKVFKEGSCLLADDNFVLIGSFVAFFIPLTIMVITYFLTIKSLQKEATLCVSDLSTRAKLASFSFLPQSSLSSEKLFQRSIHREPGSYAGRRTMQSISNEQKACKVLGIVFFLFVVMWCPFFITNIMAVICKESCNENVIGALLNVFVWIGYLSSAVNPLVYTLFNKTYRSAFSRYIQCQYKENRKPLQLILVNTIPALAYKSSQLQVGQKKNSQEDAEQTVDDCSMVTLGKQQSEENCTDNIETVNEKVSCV

Albumin, sequence (P02768 whole entry): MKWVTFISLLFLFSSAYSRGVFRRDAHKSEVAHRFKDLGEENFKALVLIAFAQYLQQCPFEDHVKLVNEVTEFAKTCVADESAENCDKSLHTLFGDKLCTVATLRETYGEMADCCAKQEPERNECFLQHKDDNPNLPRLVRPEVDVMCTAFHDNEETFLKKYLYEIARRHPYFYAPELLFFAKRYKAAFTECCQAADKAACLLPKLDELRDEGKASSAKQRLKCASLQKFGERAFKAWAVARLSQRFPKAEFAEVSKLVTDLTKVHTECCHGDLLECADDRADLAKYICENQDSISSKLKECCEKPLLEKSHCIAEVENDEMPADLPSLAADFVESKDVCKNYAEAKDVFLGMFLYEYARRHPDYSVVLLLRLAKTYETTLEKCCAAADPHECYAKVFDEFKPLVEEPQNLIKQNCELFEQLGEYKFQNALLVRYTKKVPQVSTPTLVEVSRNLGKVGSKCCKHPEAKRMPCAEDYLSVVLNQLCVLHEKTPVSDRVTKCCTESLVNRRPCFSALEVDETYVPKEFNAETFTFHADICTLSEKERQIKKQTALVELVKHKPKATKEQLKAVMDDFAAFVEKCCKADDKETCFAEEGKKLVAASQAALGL

On Albumin, `CCc1ccccc1OCCNCCCCN1C(=O)C2CCCN2C1=O.Cl` (stereo not drawn) showed an Activity of 55%. Moreover, the activity at 0.5 h, 10 µM on CYP2D6 was determined as 13%. Moreover, the results for the half-life at up to 5 µM in [1] and in [4] were 2.28 h and 0.178 h, respectively. Moreover, the figures for the CLint scaled at up to 5 µM in data set [2] and in [3] were 4.6 mL/min/kg and 131 mL/min/kg, respectively. In the data set filed under Mus musculus, the minimal effective dose was 10 mg/kg. In [5], the EC50 is 1200 nM. The Ki in [6] is 16.8 nM; in data set [7], 185 nM; in [8] it was more than 1000 nM; in data set [9], more than 1000 nM; in [10] it was 366 nM.

As usually defined, the half-life is the time in which the quantity being followed falls by half. Low values mean fast loss, high ones slow loss. As a reminder, the EC50 is the concentration giving half of the maximal effect. What is called Ki is the dissociation constant of the complex between target and ligand, obtained from inhibition or displacement. A lower Ki goes with higher affinity.
